ChEMBL document CHEMBL1132199, “Carboxy-substituted cinnamides: a novel series of potent, orally active LTB4 receptor antagonists” (J Med Chem, 1999)

How the values were obtained:
[1] = target: T1, Leukotriene B4 receptor (Homo sapiens, UniProt Q9NPC1+Q15722); test: In vitro leukotriene B4 receptor binding potency determined by displacement of [3H]- LTB4 from human neutrophils (PMNs)
How it was run: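 Intact human neutrophils from citrated venous blood (HESPAN sedimentation, Ficoll-Paque, hypotonic lysis), 3 × 10⁶ cells in HBSS with 0.5 nM [³H]LTB₄ and compound, 20 min at 0 °C. Bound label collected by filtration, filters washed with ice-cold HBSS, then scintillation-counted. Nonspecific binding taken with 300 nM LTB₄. Compound stocks 10 mM in DMSO, final DMSO 0.35%.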

[2] = test system: Mus musculus; test: Inhibition of Arachidonic acid (AA)-induced ear edema was determined at dosing of 17 hr challenge; expressed as myeloperoxide activity (MPO) at 10 mg/kg; 40/55; type: functional
[3] = target: T1, Leukotriene B4 receptor; test: LTB4 receptor antagonistic activity as inhibition of LTB4-induced [Ca2+] release from human PMNs; type: functional
How it was run: (§1)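 Human neutrophils from citrated venous blood (HESPAN sedimentation, centrifugal elutriation) loaded with 0.2 μM Fura-2 AM for 30 min at 37 °C, then held at 2 × 10⁶ cells/mL. Ca²⁺ and Mg²⁺ added back at 37 °C; compound given 40 s before 1 nM LTB₄; fluorescence change followed. Ki = IC50/(1 + [LTB₄]/EC50 of LTB₄). Final DMSO 0.35%.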

[4] = test system: Mus musculus; test: Inhibition of Arachidonic acid (AA)-induced ear edema was determined at dosing of 0.5 hr challenge; expressed as myeloperoxide activity (MPO) at 1 mg/kg; 24/24; type: functional
[5] = test system: Mus musculus; test: Inhibition of Arachidonic acid (AA)-induced ear edema was determined at dosing of 0.5 h challenge; expressed as myeloperoxide activity (MPO) at 3 mg/kg; 39/58; type: functional
[6] = test system: Mus musculus; test: Inhibition of Arachidonic acid (AA)-induced ear edema was determined at dosing of 0.5 hr challenge; expressed as myeloperoxide activity (MPO) at 0.1 mg/kg; 21/15; type: functional
[7] = test system: Mus musculus; test: Inhibition of Arachidonic acid (AA)-induced ear edema was determined at dosing of 17 hr challenge; expressed as myeloperoxide activity (MPO) at 3 mg/kg; 25/12; type: functional
[8] = test system: Mus musculus; test: Inhibition of Arachidonic acid (AA)-induced ear edema was determined at dosing of 17 hr challenge; expressed as myeloperoxide activity (MPO) at 10 mg/kg; 1/1; type: functional
[9] = test system: Mus musculus; test: Inhibition of Arachidonic acid (AA)-induced ear edema was determined at dosing of 17 hr challenge; expressed as myeloperoxide activity (MPO) at 10 mg/kg; 27/0; type: functional
[10] = test system: Mus musculus; test: Inhibition of Arachidonic acid (AA)-induced ear edema was determined at dosing of 17 hr challenge; expressed as myeloperoxide activity (MPO) at 10 mg/kg; 59/67; type: functional
[11] = test system: Mus musculus; test: Inhibition of Arachidonic acid (AA)-induced ear edema was determined at dosing of 17 hr challenge; expressed as myeloperoxide activity (MPO) at 3 mg/kg; 44/53; type: functional
[12] = test system: Mus musculus; test: Inhibition of Arachidonic acid (AA)-induced ear edema was determined at dosing of 0.5 h challenge; expressed as myeloperoxide activity (MPO) at 1 mg/kg; 32/38; type: functional
[13] = test system: Mus musculus; test: Inhibition of Arachidonic acid (AA)-induced ear edema was determined at dosing of 0.5 hr challenge; expressed as myeloperoxide activity (MPO) at 3 mg/kg; 45/53; type: functional
[14] = test system: Mus musculus; test: Inhibition of Arachidonic acid (AA)-induced ear edema was determined at dosing of 0.5 hr challenge; expressed as myeloperoxide activity (MPO) at 3 mg/kg; 52/58; type: functional
[15] = test system: Mus musculus; test: Inhibition of Arachidonic acid (AA)-induced ear edema was determined at dosing of 17 hr challenge; expressed as myeloperoxide activity (MPO) at 3 mg/kg; 34/15; type: functional
[16] = test system: Mus musculus; test: Inhibition of Arachidonic acid (AA)-induced ear edema was determined at dosing of 17 hr challenge; expressed as myeloperoxide activity (MPO) at 10 mg/kg; 46/54; type: functional
[17] = test system: Mus musculus; test: Inhibition of Arachidonic acid (AA)-induced ear edema was determined at dosing of 0.5 hr challenge; expressed as myeloperoxide activity (MPO) at 1 mg/kg; 26/32; type: functional
[18] = test system: Mus musculus; test: Inhibition of Arachidonic acid (AA)-induced ear edema was determined at dosing of 17 hr challenge; expressed as myeloperoxide activity (MPO) at 10 mg/kg; 0/0; type: functional
[19] = test system: Mus musculus; test: Inhibition of Arachidonic acid (AA)-induced ear edema was determined at dosing of 17 hr challenge; expressed as myeloperoxide activity (MPO) at 10 mg/kg; 27/31; type: functional
[20] = test system: Mus musculus; test: Inhibition of Arachidonic acid (AA)-induced ear edema was determined at dosing of 0.5 hr challenge; expressed as myeloperoxide activity (MPO) at 1 mg/kg; 50/67; type: functional
[21] = test system: Mus musculus; test: Inhibition of Arachidonic acid (AA)-induced ear edema was determined at dosing of 0.5 hr challenge; expressed as myeloperoxide activity (MPO) at 0.1 mg/kg; 41/49; type: functional
[22] = test system: Mus musculus; test: Inhibition of Arachidonic acid (AA)-induced ear edema was determined at dosing of 0.5 hr challenge; expressed as myeloperoxide activity (MPO) at 3 mg/kg; 56/71; type: functional
[23] = test system: Mus musculus; test: Inhibition of Arachidonic acid (AA)-induced ear edema was determined at dosing of 0.5 hr AA challenge; expressed as myeloperoxide activity (MPO) at 1 mg/kg; 14/0; type: functional
[24] = test system: Mus musculus; test: Inhibition of Arachidonic acid (AA)-induced ear edema was determined at dosing of) 17 hr challenge; expressed as myeloperoxide activity (MPO) at 10 mg/kg; 33/2; type: functional
[25] = test system: Mus musculus; test: Inhibition of Arachidonic acid (AA)-induced ear edema was determined at dosing of 17 hr challenge; expressed as myeloperoxide activity (MPO) at 10 mg/kg; 19/30; type: functional
[26] = target: Leukotriene B4 receptor 1 (Homo sapiens, UniProt Q15722); test: Leukotriene B4 receptor antagonistic activity was measured by the inhibition of LTB4 induced [Ca2+] release from human PMNs; type: functional; how it was run: as §1
[27] = test system: Mus musculus; test: Inhibition of Arachidonic acid (AA)-induced ear edema was determined at dosing of 17 hr challenge; expressed as myeloperoxide activity (MPO) at 3 mg/kg; 29/26; type: functional
[28] = test system: Mus musculus; test: Inhibition of Arachidonic acid (AA)-induced ear edema was determined at dosing of 0.5 h challenge; expressed as myeloperoxide activity (MPO) at 1 mg/kg; 41/41; type: functional
[29] = test system: Mus musculus; test: Inhibition of Arachidonic acid (AA)-induced ear edema was determined at dosing of 17 h challenge; expressed as myeloperoxide activity (MPO) at 10 mg/kg; 55/55; type: functional

Sequence of Leukotriene B4 receptor 1 (Q15722 whole entry): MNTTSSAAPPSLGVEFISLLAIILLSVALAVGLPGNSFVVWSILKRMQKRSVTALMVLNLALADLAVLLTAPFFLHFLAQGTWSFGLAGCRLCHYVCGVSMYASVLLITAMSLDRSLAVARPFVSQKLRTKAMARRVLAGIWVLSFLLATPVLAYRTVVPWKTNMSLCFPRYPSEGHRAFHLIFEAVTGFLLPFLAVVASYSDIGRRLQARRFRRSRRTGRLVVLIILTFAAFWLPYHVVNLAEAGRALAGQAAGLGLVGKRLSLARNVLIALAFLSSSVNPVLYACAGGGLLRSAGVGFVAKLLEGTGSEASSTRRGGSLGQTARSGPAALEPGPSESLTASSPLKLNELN

Row | Structure (SMILES) | IC50 [1] | Ki [3] | further results
1 | CCN(CC)C(=O)/C=C(\C)c1ccc(Oc2ccccc2)c(OCC(=O)O)c1 | 2400 nM |  | 
2 | CCN(CC)C(=O)CC(C)c1ccc(OC(C)c2ccccc2)cc1 (stereo not drawn) | 4300 nM |  | 
3 | CCN(CC)C(=O)/C=C(\C)c1ccc(OC(C)c2ccccc2)c(OCCC(=O)O)c1 (stereo not drawn) | 128 nM | 81 nM | Punch weight/MPO activity [2]: <40; Punch weight/MPO activity [4]: <24; Punch weight/MPO activity [5]: <39; Punch weight/MPO activity [6]: 21; Punch weight/MPO activity [7]: <25
4 | CCN(CC)C(=O)/C=C(\C)c1ccc(SCc2ccccc2)c(OCC(=O)O)c1 | 34 nM | 26 nM | Punch weight/MPO activity [8]: 1
5 | CCN(CC)C(=O)/C=C(\C)c1ccc(CCc2ccccc2)c(OCC(=O)O)c1 | 56 nM | 7.7 nM | Punch weight/MPO activity [9]: 27
6 | CCN(CC)C(=O)/C=C(\C)c1ccc(OCc2c(F)cccc2F)c(CC(=O)O)c1 | 87 nM | 22 nM | Punch weight/MPO activity [10]: <59; Punch weight/MPO activity [11]: 44; Punch weight/MPO activity [12]: <32; Punch weight/MPO activity [13]: <45
7 | CCN(CC)C(=O)/C=C(\C)c1ccc(OCc2c(F)cccc2F)c(OCC(=O)O)c1 | 56 nM | 18 nM | Punch weight/MPO activity [14]: <52; Punch weight/MPO activity [15]: <34; Punch weight/MPO activity [16]: <46; Punch weight/MPO activity [17]: <26
8 | CCN(CC)C(=O)/C=C(\C)c1ccc(OCc2c(Cl)cccc2Cl)c(OCC(=O)O)c1 | 31 nM | 14 nM | Punch weight/MPO activity [18]: 0
9 | CCN(CC)C(=O)/C=C(\C)c1ccc(OC(C)c2ccccc2)c(C(=O)O)c1 (stereo not drawn) | 884 nM |  | 
10 | CCN(CC)C(=O)/C=C(\C)c1ccc(OC(C)c2ccccc2)c(OCC(=O)O)c1 (stereo not drawn) | 50 nM | 9.1 nM | Punch weight/MPO activity [19]: <27; Punch weight/MPO activity [20]: <50; Punch weight/MPO activity [21]: <41; Punch weight/MPO activity [22]: <56
11 | CCN(CC)C(=O)/C=C(\C)c1ccc(OC(C)c2ccccc2)c(O)c1 (stereo not drawn) | 420 nM |  | 
12 | CCN(CC)C(=O)/C=C(\C)c1ccc(OC(c2ccccc2)c2ccccc2)c(OCC(=O)O)c1 | 64 nM | 5.2 nM | Punch weight/MPO activity [23]: 14
13 | CCN(CC)C(=O)/C=C(\C)c1cc(OCC(=O)O)cc(OC(C)c2ccccc2)c1 (stereo not drawn) | 84 nM | 11.2 nM | 
14 | C/C(=C\C(=O)N1CCCCC1)c1ccc(OC(C)c2ccccc2)cc1 (stereo not drawn) | 5800 nM |  | 
15 | CCCN(CCC)C(=O)/C=C(\C)c1ccc(OC(C)c2ccccc2)cc1 (stereo not drawn) | 1400 nM |  | 
16 | CCN(CC)C(=O)/C=C(\C)c1ccc(OCc2ccccc2Cl)c(OCC(=O)O)c1 | 67 nM | 16 nM | Punch weight/MPO activity [24]: <33
17 | CCN(CC)C(=O)/C=C(\C)c1ccc(-c2ccccc2)cc1 | > 10000 nM |  | 

Row | Structure (SMILES) | IC50 [1] | Ki [3] | further results
18 | CCN(CC)C(=O)/C=C(\C)c1ccc(OC(C)C)cc1 | > 10000 nM |  | 
19 | CCN(CC)C(=O)/C=C(\C)c1ccc(OCc2ccccc2F)c(OCC(=O)O)c1 | 119 nM | 27 nM | Punch weight/MPO activity [25]: <19
20 | CCN(CC)C(=O)/C=C(\C)c1ccc(OCc2ccccc2)c(OCC(=O)O)c1 | 182 nM | 82 nM | 
21 | COc1ccc(C(=O)O)cc1NC(=O)/C=C(\C)c1ccc(OC(C)c2ccccc2)cc1 (stereo not drawn) | > 10000 nM |  | 
22 | CCN(CC)C(=O)/C=C(\C)c1ccc(OCc2ccccc2)cc1 | 7900 nM |  | 
23 | CCNC(=O)/C=C(\C)c1ccc(OC(C)c2ccccc2)cc1 (stereo not drawn) | 2000 nM |  | 
24 | CCN(CC)C(=O)/C=C(\C)c1ccc(OC(C)c2ccccc2)cc1OCC(=O)O (stereo not drawn) | 2225 nM |  | 
25 | CCN(CC)C(=O)/C=C(\C)c1ccc(OC(C)c2ccccc2)c(OCCCC(=O)O)c1 (stereo not drawn) | 216 nM |  | 
26 | CCN(CC)C(=O)/C=C(\C)c1ccc(OC(C)c2ccccc2)cc1 (stereo not drawn) | 744 nM |  | 
27 | CCN(CC)C(=O)/C=C(\C)c1ccc(O[C@H](C)c2ccccc2)c(CC(=O)O)c1 | 536 nM |  | 
28 | CCN(CC)C(=O)/C=C(\C)c1ccc(O[C@@H](C)c2ccccc2)c(CC(=O)O)c1 | 39 nM |  | 
29 | CCN(CC)C(=O)/C=C/c1ccc(OC(C)c2ccccc2)cc1 (stereo not drawn) | 1600 nM |  | 
30 | C/C(=C\C(=O)N(C)C)c1ccc(OC(C)c2ccccc2)cc1 (stereo not drawn) | 2100 nM |  | 
31 | CCN(CC)C(=O)/C=C(\C)c1ccc(OC(C)c2ccccc2)c(CCC(=O)O)c1 (stereo not drawn) | 48 nM |  | Ki [26]: 9.5 nM
32 | C/C(=C\C(=O)N(C(C)C)C(C)C)c1ccc(OC(C)c2ccccc2)cc1 (stereo not drawn) | 1100 nM |  | 
33 | CCN(CC)C(=O)/C=C(\C)c1ccc(OC(C)c2ccccc2)c(CC(=O)O)c1 (stereo not drawn) | 81 nM | 9.5 nM | Punch weight/MPO activity [27]: <29; Punch weight/MPO activity [28]: <41; Punch weight/MPO activity [29]: <55
